The values that follow come from paper PMC5019276 (International Journal of Nanomedicine, 2016).

The subject of data set [1] is HT-29 cells. Put plainly: In vitro cytotoxicity, MTT assay. Conditions: Homo sapiens, HT-29, read-out: IC50 (half maximal inhibitory concentration). In kind it is cell-based. Summed up:
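HT-29 cells were grown in RPMI-1640 with 10% FBS and 1% penicillin/streptomycin. They were seeded at 3–5×10^4 cells/well and cultured 24 h at 37°C in humid 5% CO2. Drug-loaded and blank nanoparticles were then tested by MTT, with absorbance read at 490 nm. Viability (%) = absorbance of treated cells / absorbance of untreated cells × 100. Triplicates; mean ± SD (n=3).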
On the technique in general: Formazan colour is commonly taken as a measure of viable cells.

Data set [2] in a line: In vitro drug release by dialysis. The settings on record: pH 2.0, 5.0 and 6.8, after 72 hours. In kind it is physicochemical. The method, boiled down:
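Dialysis (MWCO 6–8 kDa): 2.5 mL of nanoparticle or free-drug solution (drug 0.2 mg/mL) against 10 mL medium. Media were 0.05 M glycine–HCl pH 2.0, 0.05 M phosphate pH 5.0 and 0.05 M phosphate pH 6.8, each with 1% ascorbic acid and 0.1% BHT. Stirred at 37°C for 72 h; 3.0 mL withdrawn at intervals and replaced. Drug measured by C18 HPLC at 420 nm. Run three times.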

Data set [3] in a line: In vivo oral administration and pharmacokinetics. Also on record: species or system rats. Conditions: plasma, 100 mg/kg.
In data set [4] the test system is HT-29 cells. The data set can be described thus: Intracellular uptake by fluorescence microscopy. In kind it is cell-based, Human. Conditions: 7.5 μg/mL, 3 hours, 37°C. The method, boiled down:
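HT-29 cells were seeded at 2.5×10^4 cells/well and incubated overnight at 37°C in 5% CO2. They were exposed to free drug or drug-loaded nanoparticles at 7.5 μg/mL for 3 h at 37°C, with untreated and blank-nanoparticle controls. Cells were rinsed three times with 37°C PBS. Imaging used fluorescence microscopy with 420–490 nm excitation and 490–560 nm emission.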

≈ marks a conversion by molar mass, not a printed value.

For `COc1cc(/C=C/C(=O)CC(=O)/C=C/c2ccc(O)c(OC)c2)ccc1O` [Cur, Curcumin], the IC50 in the data set with HT-29 cells [1] came to 28.5 µg/mL (≈ 77.4 µM). Further, in data set [2], the “release after 72 hours (in words)” value is reported as “completed its release/diffusion”. In data set [3] (male, Sprague Dawley, rat, po), the Cmax – broadly, the maximum level reached in the sampled fluid or tissue – was determined as 11000 ± 1170 ng/mL; the MRT last (usually a mean duration of stay, worked out from the concentration-time curve) amounted to 4.33 ± 0.67 h; the Tmax (commonly the time at which the peak concentration occurs) came to 1 h; the half-life – broadly, how long it takes for the measured level to halve – is 0.9 ± 0.89 h. In data set [3] (oral), the “AUC0–24 hours” value is 65120 ± 7420 ng·h/mL. Besides, the “fluorescence of cells (cell uptake)” value with HT-29 cells [4] is “relatively faint”.
